The target of assay [1] is RAC-alpha serine/threonine-protein kinase (Mus musculus) (UniProt P31750). In words: Inhibition of AKT phosphorylation in Nf1 defective and Trp53 defective mouse K1492 cells. Format: cell-based.
A short description of assay [2]: Growth inhibition of Nf1 defective and Trp53 defective mouse K1492 cells after 2 days by XTT assay. The note with it: K1492, 2 days. A general note: Formazan colour is commonly taken as a measure of viable cells.
The nature of assay [3]: Induction of ROS generation in Nf1 defective and Trp53 defective mouse K5001 cells at 10 uM after 6 hrs by DCFDA fluorogenic dye-based fluorimetric analysis. Type of assay: functional. In outline: (§1)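 Cells plated at 1000/well in black-wall, clear-bottom, polylysine-coated 384-well plates and treated 6 h with 10 μM compound or DMSO control. Carboxymethyl H2DCFDA (10 mM stock in DMSO) added at 25 μM final for the last 1 h. After two PBS washes, cell-associated fluorescence read bottom-mode at Ex 495/Em 529 nm. Result expressed as T/C ratio versus untreated controls, means ± SD.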

Assay [4] concerns KR158. In words: Induction of apoptosis in Nf1 defective and Trp53 defective mouse KR158 cells assessed as DNA fragmentation at 10 uM up to 48 hrs by ELISA. Format: functional, cell-based. A general note: ELISA stands for enzyme-linked immunosorbent assay.
Assay [5] is described as follows: Growth inhibition of Nf1 defective and Trp53 defective mouse KR158 cells after 2 days by XTT assay. The conditions noted are these: KR158, 2 days.
A short description of assay [6]: Growth inhibition of Nf1 defective and Trp53 defective mouse K5001 cells after 2 days by XTT assay. The note with it: K5001, 2 days.
Assay [7] deals with RAC-alpha serine/threonine-protein kinase (Mus musculus) (UniProt P31750). In words: Inhibition of AKT phosphorylation in Nf1 defective and Trp53 defective mouse K5001 cells. Type of assay: cell-based.
Assay [8] in a line: Induction of ROS generation in Nf1 defective and Trp53 defective mouse KR158 cells at 10 uM after 6 hrs DCFDA fluorogenic dye-based fluorimetric analysis. Type of assay: functional. In outline:
as §1

Assay [9] is described as follows: Growth inhibition of Nf1 defective and Trp53 defective mouse primary astrocytes after 2 days by XTT assay. The note with it: Astrocyte.
Assay [10] concerns K5001. In words: Induction of apoptosis in mouse Nf1 defective and Trp53 defective K5001 cells assessed as DNA fragmentation at 10 uM up to 48 hrs by ELISA. Format: functional, cell-based.
Assay [11] in a line: Induction of ROS generation in Nf1 defective and Trp53 defective mouse K1492 cells at 10 uM after 6 hrs DCFDA fluorogenic dye-based fluorimetric analysis. Type of assay: functional. In outline: as §1
Assay [12] in a line: Growth inhibition of Nf1 defective and Trp53 defective mouse KR158 cells at 80 uM after 2 days by XTT assay. The note with it: KR158, 2 days, read-out: GI.

Here are results for two compounds from ChEMBL document CHEMBL3739310, “Deguelins, Natural Product Modulators of NF1-Defective Astrocytoma Cell Growth Identified by High-Throughput Screening of Partially Purified Natural Product Extracts” (J Nat Prod, 2015).

Each structure is given as a SMILES string. Activity calls are given as the source filed them. The calls are words filed in the database; no cut-off is given here. A value given as a limit tells only on which side of the number the result lay.

Sequence of RAC-alpha serine/threonine-protein kinase (Mus musculus) (P31750 whole entry): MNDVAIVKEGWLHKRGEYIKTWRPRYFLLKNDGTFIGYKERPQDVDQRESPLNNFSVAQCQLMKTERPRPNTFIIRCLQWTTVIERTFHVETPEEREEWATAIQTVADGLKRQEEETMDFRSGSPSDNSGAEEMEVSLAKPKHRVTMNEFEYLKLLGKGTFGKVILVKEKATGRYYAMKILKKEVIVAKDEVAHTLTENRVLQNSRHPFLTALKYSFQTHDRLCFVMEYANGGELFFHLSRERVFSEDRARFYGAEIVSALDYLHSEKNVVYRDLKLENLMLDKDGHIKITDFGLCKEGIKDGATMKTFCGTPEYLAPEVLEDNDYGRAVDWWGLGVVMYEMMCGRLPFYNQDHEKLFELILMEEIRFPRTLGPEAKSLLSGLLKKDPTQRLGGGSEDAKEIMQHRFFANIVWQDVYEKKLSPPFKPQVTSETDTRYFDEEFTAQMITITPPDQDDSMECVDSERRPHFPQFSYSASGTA

For orientation: IC50 means the concentration at which inhibition is half-maximal. On to `COc1cc2c(cc1OC)[C@@H]1C(=O)c3ccc4c(c3O[C@@H]1CO2)C=CC(C)(C)O4` [DEGUELIN], for which the inhibition entry in [1] and in [7] was “inactive” throughout. In addition, the concentration for half-maximal inhibition (IC50) was more than 80 µM in [2], 12.6 µM in [5], 1.2 µM in [6] and more than 80 µM in assay [9]. In addition, the entries for the “fold change (FC)” value in assay [3], in [8] and in assay [11] were 3.5, 3.9 and 5.6, respectively. Besides, the result in assay [4] and in [10] was inactive.
Regarding `COc1cc2c(cc1OC)-c1c(oc3c4c(ccc3c1=O)OC(C)(C)C=C4)CO2` [DEHYDRODEGUELIN], the inhibition result in assay [1] and in assay [7] was “inactive” throughout. The IC50 was more than 80 µM in assay [2], more than 80 µM in assay [5], 1.2 µM in assay [6] and more than 80 µM in assay [9]. In addition, the outcome in assay [4] and in assay [10] was inactive. The inhibition of growth at 80 µM in assay [12] came to 40%.
